What was measured:
[1] = test system: Klebsiella pneumoniae; assay: Antimicrobial activity against Klebsiella pneumoniae at 50 ug/disk after 24 to 28 hrs; type: functional; conditions: read-out: IZ
In short: (§1)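 Agar disk diffusion: 5 mm paper disks loaded with 50 µg/disk in DMSO. Inhibition zones read after 24–28 h at 37 °C for bacteria, or 5 days at 28 °C for clinical Candida isolates grown on Sabouraud dextrose agar. Zone graded 6–10 mm slight, 11–15 mm moderate, >15 mm high. Reference disks: nalidixic acid 30 µg, nystatin 100 U.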

[2] = test system: Mus musculus; assay: Analgesic activity in Swiss albino mouse assessed as reaction time at 15 mg/kg, po after 90 mins by hot plate test; type: functional
In short: (§2)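 Mice of both sexes, 25–30 g, on a hot plate at 53 ± 0.5 °C; reaction time taken to hind-paw lick or jump, 60 s cut-off. Baseline read before dosing. Oral dosing in 10% v/v Tween 80 in water: test agents 15 mg/kg, acetylsalicylic acid 100 mg/kg. Re-read at 15, 30, 60 and 90 min; means ± SE.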

[3] = test system: Mus musculus; assay: Analgesic activity in Swiss albino mouse assessed as reaction time at 15 mg/kg, po after 30 mins by hot plate test; type: functional; in short: as §2
[4] = test system: Pseudomonas aeruginosa; assay: Antimicrobial activity against Pseudomonas aeruginosa at 50 ug/disk after 24 to 28 hrs; type: functional; conditions: read-out: IZ; in short: as §1
[5] = test system: Mus musculus; assay: Analgesic activity in Swiss albino mouse assessed as reaction time at 15 mg/kg, po after 60 mins by hot plate test; type: functional; in short: as §2
[6] = test system: Staphylococcus aureus; assay: Antimicrobial activity against Staphylococcus aureus at 50 ug/disk after 24 to 28 hrs; type: functional; conditions: read-out: IZ; in short: as §1
[7] = test system: Escherichia coli; assay: Antimicrobial activity against Escherichia coli at 50 ug/disk after 24 to 28 hrs; type: functional; conditions: read-out: IZ; in short: as §1
[8] = test system: Mus musculus; assay: Analgesic activity against acetic acid-induced abdominal constriction in Swiss albino mouse at 15 mg/kg, po after 20 mins by writhing test; type: functional, Abdomen
In short: (§3)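 Mice of both sexes, 25–30 g, dosed orally in 10% v/v Tween 80 in water. Test agents were given at 15 mg/kg and acetylsalicylic acid at 100 mg/kg. 30 min later, 0.7% acetic acid (10 ml/kg) ip. Writhes counted over 20 min; six per group. % protection = (control mean − treated mean)/control mean ×100; means ± SE.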

[9] = test system: Mus musculus; assay: Analgesic activity against acetic acid-induced abdominal constriction in Swiss albino mouse at 15 mg/kg, po after 20 mins by writhing test relative to acetylsalicylic acid; type: functional, Abdomen; in short: as §3
[10] = test system: Mus musculus; assay: Analgesic activity against acetic acid-induced abdominal constriction in Swiss albino mouse at 100 mg/kg, po after 20 mins by writhing test; type: functional, Abdomen; in short: as §3
[11] = test system: Mus musculus; assay: Analgesic activity in Swiss albino mouse assessed as reaction time at 100 mg/kg, po after 90 mins by hot plate test; type: functional; in short: as §2
[12] = test system: Mus musculus; assay: Analgesic activity in Swiss albino mouse assessed as reaction time at 100 mg/kg, po after 30 mins by hot plate test; type: functional; in short: as §2
[13] = test system: Mus musculus; assay: Analgesic activity in Swiss albino mouse assessed as reaction time at 100 mg/kg, po after 60 mins by hot plate test; type: functional; in short: as §2
[14] = test system: Nakaseomyces glabratus; assay: Antimicrobial activity against Candida glabrata at 50 ug/disk after 5 days; type: functional; conditions: for zone of inhibition at 50 µg/disc: 120 h, read-out: IZ; in short: as §1
[15] = test system: Candida albicans; assay: Antimicrobial activity against Candida albicans at 50 ug/disk after 5 days; type: functional; conditions: 120 h, read-out: IZ; in short: as §1
[16] = test system: Klebsiella pneumoniae; assay: Antimicrobial activity against Klebsiella pneumoniae; type: functional
In short: (§4)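 MIC found by disk diffusion using disks carrying varying amounts of compound per disk, in DMSO. Incubated 24–28 h at 37 °C for bacteria and 5 days at 28 °C for Candida. MIC given in µg/disk.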

[17] = test system: Escherichia coli; assay: Antimicrobial activity against Escherichia coli; type: functional; in short: as §4
[18] = test system: Staphylococcus aureus; assay: Antimicrobial activity against Staphylococcus aureus; type: functional; in short: as §4
[19] = test system: Pseudomonas aeruginosa; assay: Antimicrobial activity against Pseudomonas aeruginosa; type: functional; in short: as §4
[20] = test system: Rattus norvegicus; assay: Antiinflammatory activity against carrageenan-induced paw edema in Sprague-Dawley rat at 15 mg/kg, po relative to indomethacin after 2 hrs; type: functional
In short: (§5)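 Adult male rats, 150–180 g, six per group. Oral dose 1 h before 0.1 ml 1% carrageenin sc into the left hind footpad: test agents 15 mg/kg as suspension, indomethacin 10 mg/kg; vehicle 10% Tween 80. Paw volume by plethysmometer before injection, then hourly for 4 h. Edema % = (Vt−Vc)/Vc; inhibition % = (Ec−Et)/Ec. Potency taken relative to indomethacin. Means ± SE.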

[21] = test system: Rattus norvegicus; assay: Antiinflammatory activity against carrageenan-induced paw edema in Sprague-Dawley rat at 15 mg/kg, po relative to indomethacin after 1 hr; type: functional; in short: as §5
[22] = test system: Rattus norvegicus; assay: Antiinflammatory activity against carrageenan-induced paw edema in Sprague-Dawley rat at 15 mg/kg, po after 2 hrs; type: functional; in short: as §5
[23] = test system: Rattus norvegicus; assay: Antiinflammatory activity against carrageenan-induced paw edema in Sprague-Dawley rat at 15 mg/kg, po after 4 hrs; type: functional; in short: as §5
[24] = test system: Rattus norvegicus; assay: Antiinflammatory activity against carrageenan-induced paw edema in Sprague-Dawley rat at 15 mg/kg, po relative to indomethacin after 3 hrs; type: functional; in short: as §5
[25] = test system: Rattus norvegicus; assay: Antiinflammatory activity against carrageenan-induced paw edema in Sprague-Dawley rat at 15 mg/kg, po relative to indomethacin after 4 hrs; type: functional; in short: as §5
[26] = test system: Rattus norvegicus; assay: Antiinflammatory activity against carrageenan-induced paw edema in Sprague-Dawley rat at 15 mg/kg, po after 3 hrs; type: functional; in short: as §5
[27] = test system: Rattus norvegicus; assay: Antiinflammatory activity against carrageenan-induced paw edema in Sprague-Dawley rat at 15 mg/kg, po after 1 hr; type: functional; in short: as §5
[28] = test system: Candida albicans; assay: Antimicrobial activity against Candida albicans; type: functional; in short: as §4
[29] = test system: Rattus norvegicus; assay: Antiinflammatory activity against carrageenan-induced paw edema in Sprague-Dawley rat at 10 mg/kg, po after 4 hrs; type: functional; in short: as §5
[30] = test system: Rattus norvegicus; assay: Antiinflammatory activity against carrageenan-induced paw edema in Sprague-Dawley rat at 10 mg/kg, po after 2 hrs; type: functional; in short: as §5
[31] = test system: Rattus norvegicus; assay: Antiinflammatory activity against carrageenan-induced paw edema in Sprague-Dawley rat at 10 mg/kg, po after 1 hr; type: functional; in short: as §5
[32] = test system: Rattus norvegicus; assay: Antiinflammatory activity against carrageenan-induced paw edema in Sprague-Dawley rat at 10 mg/kg, po after 3 hrs; type: functional; in short: as §5

Compound	zone of inhibition at 50 µg/disc [1] [mm]	Time [2] [s]	Time [3] [s]	zone of inhibition at 50 µg/disc [4] [mm]	Time [5] [s]	zone of inhibition at 50 µg/disc [6] [mm]	zone of inhibition at 50 µg/disc [7] [mm]	Activity [8] [%]	Activity [9] [%]	MIC [16] [µg]	MIC [17] [µg]	MIC [18] [µg]	MIC [19] [µg]	also measured
O=c1[nH]c(=S)[nH]c2nc3c(c(-c4ccccc4)c12)CCCC3	14	11.12	8.65	15	10.98	13	12	35.4	68.47	–	–	–	–	–
O=c1c2c(-c3ccccc3)c3c(nc2nc2n(-c4ccccc4)nc(-c4ccccc4)n12)CCCC3	–	11.88	9.84	–	11.62	–	–	4.6	8.89	–	–	–	–	–
CCn1cc(C(=O)O)c(=O)c2ccc(C)nc21 [NALIDIXIC ACID]	25	–	–	25	–	25	24	–	–	–	–	–	–	–
CC(=O)Oc1ccccc1C(=O)O [ASPIRIN]	–	–	–	–	–	–	–	–	–	–	–	–	–	Activity [10]: 51.7%; Time [11]: 13.15 s; Time [12]: 10.03 s; Time [13]: 11.39 s
O=c1[nH]c(N/N=C\c2ccccc2)nc2nc3c(c(-c4ccccc4)c12)CCCC3	18	12.68	10.08	14	12.52	16	15	34.9	67.51	–	–	–	–	zone of inhibition at 50 µg/disc [14]: 7 mm; zone of inhibition at 50 µg/disc [15]: 7 mm
O=c1c2c(-c3ccccc3)c3c(nc2nc2[nH]nnn12)CCCC3	16	10.08	9.16	22	10.78	17	18	14	27.07	30	30	30	30	–
Cc1cc(C)n(-c2nc3nc4c(c(-c5ccccc5)c3c(=O)[nH]2)CCCC4)n1	20	11.5	8.93	22	10.15	21	19	59.2	114.51	30	30	30	30	inhibition in vivo at 15 mg/kg [20]: 1.5%; inhibition in vivo at 15 mg/kg [21]: 14.5%; inhibition in vivo at 15 mg/kg [22]: 0.9%; inhibition in vivo at 15 mg/kg [23]: 0.8%; zone of inhibition at 50 µg/disc [14]: 9 mm; inhibition in vivo at 15 mg/kg [24]: 0.1%; inhibition in vivo at 15 mg/kg [25]: 1.7%; zone of inhibition at 50 µg/disc [15]: 9 mm; inhibition in vivo at 15 mg/kg [26]: 0.1%; inhibition in vivo at 15 mg/kg [27]: 10.5%
Cc1n[nH]c2nc3nc4c(c(-c5ccccc5)c3c(=O)n12)CCCC4	20	10.4	8.68	21	8.8	21	20	5.8	11.2	20	20	20	20	zone of inhibition at 50 µg/disc [14]: 13 mm; zone of inhibition at 50 µg/disc [15]: 18 mm; MIC [28]: 50 µg
NYSTATIN	–	–	–	–	–	–	–	–	–	–	–	–	–	inhibition zone (IZ) [14]: 19 mm
COc1ccc2c(c1)c(CC(=O)O)c(C)n2C(=O)c1ccc(Cl)cc1 [INDOMETHACIN]	–	–	–	–	–	–	–	–	–	–	–	–	–	inhibition in vivo at 10 mg/kg [29]: 46.4%; inhibition in vivo at 10 mg/kg [30]: 58.2%; inhibition in vivo at 10 mg/kg [31]: 56.9%; inhibition in vivo at 10 mg/kg [32]: 42.6%
Nc1n[nH]c2nc3nc4c(c(-c5ccccc5)c3c(=O)n12)CCCC4	22	7.62	5.14	22	6.74	21	20	57.1	110.44	30	30	30	30	inhibition in vivo at 15 mg/kg [20]: 2.1%; inhibition in vivo at 15 mg/kg [21]: 17.7%; inhibition in vivo at 15 mg/kg [22]: 1.2%; inhibition in vivo at 15 mg/kg [23]: 9.5%; inhibition in vivo at 15 mg/kg [24]: 6.6%; inhibition in vivo at 15 mg/kg [25]: 20.5%; inhibition in vivo at 15 mg/kg [26]: 2.8%; inhibition in vivo at 15 mg/kg [27]: 10.1%
O=c1[nH]c(=S)[nH]c2nc3c(c(-c4ccc(Cl)cc4)c12)CCCC3	14	–	–	14	–	13	13	–	–	–	–	–	–	–
NNc1nc2nc3c(c(-c4ccccc4)c2c(=O)[nH]1)CCCC3	13	12	7.54	15	10.61	11	13	52.9	102.32	–	–	–	–	inhibition in vivo at 15 mg/kg [20]: 35.7%; inhibition in vivo at 15 mg/kg [21]: 53.5%; inhibition in vivo at 15 mg/kg [22]: 20.8%; inhibition in vivo at 15 mg/kg [23]: 18.6%; inhibition in vivo at 15 mg/kg [24]: 51.1%; inhibition in vivo at 15 mg/kg [25]: 40.1%; inhibition in vivo at 15 mg/kg [26]: 21.8%; inhibition in vivo at 15 mg/kg [27]: 30.5%
CC(=O)NNc1nc2nc3c(c(-c4ccccc4)c2c(=O)[nH]1)CCCC3	18	9.22	8.62	22	8.06	19	20	60.4	116.83	20	20	20	20	inhibition in vivo at 15 mg/kg [20]: 39.2%; inhibition in vivo at 15 mg/kg [21]: 45.5%; inhibition in vivo at 15 mg/kg [22]: 22.8%; inhibition in vivo at 15 mg/kg [23]: 21.8%; zone of inhibition at 50 µg/disc [14]: 16 mm; inhibition in vivo at 15 mg/kg [24]: 55.9%; inhibition in vivo at 15 mg/kg [25]: 46.9%; zone of inhibition at 50 µg/disc [15]: 17 mm; inhibition in vivo at 15 mg/kg [26]: 23.9%; inhibition in vivo at 15 mg/kg [27]: 25.9%; MIC [28]: 50 µg
Nn1c(-c2ccccc2)cn2c(=O)c3c(-c4ccccc4)c4c(nc3nc12)CCCC4	22	10.67	9.42	23	11.41	19	21	37.1	71.76	20	20	20	20	–

— ChEMBL document CHEMBL1143876, “Synthesis, analgesic, anti-inflammatory, and antimicrobial activity of some novel pyrimido[4,5-b]quinolin-4-ones” (2008)
